Source: ChEMBL document CHEMBL3580530, “Allotides: Proline-Rich Cystine Knot α-Amylase Inhibitors from Allamanda cathartica” (J Nat Prod, 2015)
Activity calls are given as the source filed them. The calls are words filed in the database; no cut-off is given here. Where a SMILES comes first, the peptide text is derived from it. Bridges are numbered along the chain shown (N, C = ends).

How the values were obtained:
[1] = Thermal stability assessed as compound degradation at 100 degC incubated for 1 hr; assay type: physicochemical
How it was run: (§1)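 Peptide heated at 100 °C for 1 h. Intact peptide monitored by UPLC and MS.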

[2] = Thermal stability assessed as compound degradation in presence of chymotrypsin at 37 degC incubated for 4 hrs; assay type: ADME; conditions: isolated protein
How it was run: (§2)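 Peptide incubated with chymotrypsin at 37 °C for 4 h. Intact peptide monitored by UPLC and MS.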

[3] = target: Alpha-amylase (Tenebrio molitor) (UniProt P56634); test: (§3) Inhibition of Tenebrio molitor alpha-amylase pre-incubated for 20 mins at 37 degC by bernfeld method
Sequence of Alpha-amylase (Tenebrio molitor) (P56634 whole entry): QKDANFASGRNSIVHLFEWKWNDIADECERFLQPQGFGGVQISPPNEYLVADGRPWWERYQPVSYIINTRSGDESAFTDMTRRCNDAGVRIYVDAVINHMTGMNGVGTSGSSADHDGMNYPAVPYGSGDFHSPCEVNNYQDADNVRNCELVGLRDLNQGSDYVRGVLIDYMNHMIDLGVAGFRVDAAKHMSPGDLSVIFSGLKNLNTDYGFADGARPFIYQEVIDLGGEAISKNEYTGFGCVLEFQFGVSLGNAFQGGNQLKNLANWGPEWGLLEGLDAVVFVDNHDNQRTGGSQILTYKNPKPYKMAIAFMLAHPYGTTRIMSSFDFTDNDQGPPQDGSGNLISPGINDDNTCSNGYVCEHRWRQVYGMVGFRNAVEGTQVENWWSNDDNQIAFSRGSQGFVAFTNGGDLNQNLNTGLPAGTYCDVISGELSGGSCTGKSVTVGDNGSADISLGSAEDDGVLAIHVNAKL
How it was run: (§4)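 Bernfeld method. Peptide preincubated with α-amylase for 20 min at 37 °C. Hydrolysis started with 1% starch, run 5 min, then stopped with dinitrosalicylic acid color reagent. Absorbance read at 540 nm, with untreated enzyme set as 100%. Enzyme sources: T. molitor larval extract, human saliva, porcine pancreas, A. oryzae.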

[4] = target: T1, Alpha-amylase 1A (Homo sapiens) (UniProt P0DUB6); test: Inhibition of alpha-amylase in human saliva pre-incubated for 20 mins at 37 degC by bernfeld method; how it was run: as §4
T1 sequence (whole entry): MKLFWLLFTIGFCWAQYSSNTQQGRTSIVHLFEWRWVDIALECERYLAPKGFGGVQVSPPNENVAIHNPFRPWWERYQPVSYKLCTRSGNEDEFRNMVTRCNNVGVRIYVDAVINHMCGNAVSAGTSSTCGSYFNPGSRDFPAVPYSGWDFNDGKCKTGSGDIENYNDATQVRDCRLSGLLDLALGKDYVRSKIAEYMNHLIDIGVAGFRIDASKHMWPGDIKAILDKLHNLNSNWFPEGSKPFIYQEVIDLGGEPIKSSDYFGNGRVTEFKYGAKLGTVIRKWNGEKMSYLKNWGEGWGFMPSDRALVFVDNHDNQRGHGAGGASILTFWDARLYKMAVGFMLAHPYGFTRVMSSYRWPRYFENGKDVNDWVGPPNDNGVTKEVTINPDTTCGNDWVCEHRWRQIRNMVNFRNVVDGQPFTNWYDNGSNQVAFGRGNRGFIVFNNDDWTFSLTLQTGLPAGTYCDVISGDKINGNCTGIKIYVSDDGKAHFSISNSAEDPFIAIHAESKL

[5] = target: T2, Pancreatic alpha-amylase (Sus scrofa) (UniProt P00690); test: Inhibition of porcine pancreas alpha-amylase pre-incubated for 20 mins at 37 degC by bernfeld method; how it was run: as §4
T2 sequence (whole entry): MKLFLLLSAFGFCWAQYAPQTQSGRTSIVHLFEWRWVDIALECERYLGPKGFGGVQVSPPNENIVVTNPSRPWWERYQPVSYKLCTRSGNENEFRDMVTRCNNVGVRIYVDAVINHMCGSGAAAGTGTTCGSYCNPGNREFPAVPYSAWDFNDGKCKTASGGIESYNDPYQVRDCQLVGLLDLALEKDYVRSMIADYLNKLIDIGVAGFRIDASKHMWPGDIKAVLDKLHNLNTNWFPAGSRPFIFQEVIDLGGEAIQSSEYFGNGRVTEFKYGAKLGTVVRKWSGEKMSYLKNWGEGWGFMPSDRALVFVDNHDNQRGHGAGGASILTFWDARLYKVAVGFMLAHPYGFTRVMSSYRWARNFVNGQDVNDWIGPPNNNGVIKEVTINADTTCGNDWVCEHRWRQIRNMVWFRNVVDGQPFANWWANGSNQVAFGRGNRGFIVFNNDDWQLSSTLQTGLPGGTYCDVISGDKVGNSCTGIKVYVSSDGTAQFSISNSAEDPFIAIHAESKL

[6] = tested on: Aspergillus oryzae; test: Inhibition of Aspergillus oryzae alpha-amylase pre-incubated for 20 mins at 37 degC by bernfeld method; how it was run: as §4
[7] = Thermal stability assessed as compound remaining at 100 degC incubated for 1 hr by UPLC and MS method; assay type: physicochemical; conditions: read-out: Stability; how it was run: as §1
[8] = Thermal stability assessed as compound remaining in presence of chymotrypsin at 37 degC incubated for 4 hrs by UPLC and MS method; assay type: ADME; conditions: read-out: Stability; how it was run: as §2
[9] = Thermal stability assessed as compound hydrolysis using filly reduced form of compound in presence of chymotrypsin at 37 degC incubated for 4 hrs by UPLC and MS method; assay type: ADME; conditions: isolated protein
How it was run: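 Incubated with chymotrypsin at 37 °C for 4 h, then analysed by UPLC and MS.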

[10] = target: Alpha-amylase (Tenebrio molitor, UniProt P56634); test: as §3; how it was run: as §4
Sequence of Alpha-amylase (P56634 whole entry): as the sequence (P56634 whole entry) above

[11] = Toxicity against BHK cells assessed as effect on cell viability up to 100 uM by Presto blue reagent based assay; design: species or system Mesocricetus auratus; conditions: hamster
[12] = Toxicity against human HuH7 cells assessed as effect on cell viability up to 100 uM by Presto blue reagent based assay; conditions: huh-7
[13] = tested on: Vero; test: Toxicity against African green monkey Vero cells assessed as effect on cell viability up to 100 uM by Presto blue reagent based assay; conditions: chlorocebus sabaeus
[14] = Toxicity against human O type erythrocytes cells assessed as induction of hemolysis up to 100 uM; assay type: cell-based; conditions: erythrocyte
How it was run: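 Hemolysis tested on human type O erythrocytes at up to 100 μM. Cliotide T4 used as the hemolytic positive control. Absorbance read on a microplate reader.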

[15] = tested on: Escherichia coli; test: Antibacterial activity against Escherichia coli up to 100 uM by radial diffusion assay; assay type: functional, organism-based
How it was run: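 Radial diffusion assay against E. coli, peptide tested up to 100 μM. Positive control: D4R, a broad-spectrum antimicrobial peptide dendrimer made in-house.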

Stability [1]	Stability [2]	inhibition [3]	inhibition [4]	inhibition [5]	inhibition [6]	remaining at 1 h [7] [%]	remaining at 4 h [8] [%]	Stability [9]	IC50 [10] [µM]	SMILES	Activity [11]	Activity [12]	Activity [13]	Activity [14]	Activity [15]
Stable	Stable	–	–	–	–	–	–	–	–	CC[C@H](C)[C@@H]1NC(=O)CNC(=O)CNC(=O)[C@H]([C@@H](C)CC)NC(=O)[C@H](C(C)C)NC(=O)[C@@H]2CCCN2C(=O)[C@H](CCC(N)=O)NC(=O)[C@H]([C@@H](C)O)NC(=O)[C@@H]2CSSC[C@@H]3NC(=O)[C@H](Cc4ccc(O)cc4)NC(=O)[C@H](CCC(=O)O)NC(=O)CNC(=O)[C@H](CCCCN)NC(=O)[C@H](CCC(N)=O)NC(=O)[C@H](C)NC(=O)[C@@H](N)CSSC[C@H](NC(=O)[C@H](CSSC[C@@H](C(=O)N[C@@H](C)C(=O)O)NC1=O)NC(=O)[C@H](CCC(N)=O)NC(=O)[C@H](CC(C)C)NC(=O)[C@H](Cc1ccc(O)cc1)NC(=O)[C@H](C(C)C)NC(=O)[C@H](CO)NC3=O)C(=O)N[C@@H](CC(=O)O)C(=O)N1CCC[C@H]1C(=O)N[C@@H](Cc1ccc(O)cc1)C(=O)N[C@@H](Cc1cnc[nH]1)C(=O)N2	–	–	–	–	–
–	–	inactive	inactive	inactive	inactive	–	–	–	–	CC[C@H](C)[C@@H]1NC(=O)CNC(=O)CNC(=O)[C@H]([C@@H](C)CC)NC(=O)[C@H](C(C)C)NC(=O)[C@@H]2CCCN2C(=O)[C@H](CCC(N)=O)NC(=O)[C@H]([C@@H](C)O)NC(=O)[C@@H]2CSSC[C@@H]3NC(=O)[C@H](Cc4ccc(O)cc4)NC(=O)[C@H](CCC(=O)O)NC(=O)CNC(=O)[C@H](CCCCN)NC(=O)[C@H](CCC(N)=O)NC(=O)[C@H](C)NC(=O)[C@@H](N)CSSC[C@H](NC(=O)[C@H](CSSC[C@H](C(=O)N[C@@H](C)C(=O)O)NC1=O)NC(=O)[C@H](CCC(N)=O)NC(=O)[C@H](CC(C)C)NC(=O)[C@H](Cc1ccc(O)cc1)NC(=O)[C@H](C(C)C)NC(=O)[C@H](CO)NC3=O)C(=O)N[C@@H](CC(=O)O)C(=O)N1CCC[C@H]1C(=O)N[C@@H](Cc1ccc(O)cc1)C(=O)N[C@@H](Cc1cnc[nH]1)C(=O)N2	–	–	–	–	–
Stable	Stable	Dose-dependent effect	inactive	inactive	inactive	> 90	> 90	Unstable	2.6	CC[C@H](C)[C@@H]1NC(=O)CNC(=O)[C@H](CC(=O)O)NC(=O)[C@@H]2CSSC[C@@H]3NC(=O)[C@H](CC(C)C)NC(=O)[C@H](Cc4c[nH]c5ccccc45)NC(=O)[C@@H]4CCCN4C(=O)[C@H](CC(=O)O)NC(=O)[C@H](CSSC[C@H](N)C(=O)N[C@@H]([C@@H](C)CC)C(=O)N[C@@H](C)C(=O)N[C@@H](Cc4cnc[nH]4)C(=O)N[C@@H](Cc4ccc(O)cc4)C(=O)NCC(=O)N[C@@H](CCCCN)C(=O)N2)NC(=O)[C@H](CSSC[C@@H](C(=O)N[C@@H](CC(C)C)C(=O)O)NC(=O)[C@H](Cc2ccccc2)NC(=O)CNC(=O)[C@H]([C@@H](C)CC)NC(=O)[C@H]([C@@H](C)CC)NC(=O)[C@@H]2CCCN2C(=O)[C@@H]2CCCN2C(=O)[C@H]([C@@H](C)O)NC3=O)NC(=O)[C@H](CCC(N)=O)NC(=O)[C@H](CC(N)=O)NC(=O)[C@H]([C@@H](C)CC)NC1=O (H-CIAHYGKCDGIINQCCDPWLCTPPIIGFCL-OH; disulfide 1-16, 8-21, 15-29)	Non-toxic	Non-toxic	Non-toxic	Non-toxic	inactive
